This is an account of results in ChEMBL document CHEMBL3822361, “Novel 1,6-naphthyridin-2(1H)-ones as potential anticancer agents targeting Hsp90” (Eur J Med Chem, 2016).

Series [1] deals with MDA-MB-468. Nature of the series: Antiproliferative activity against human MDA-MB-468 cells measured after 48 hrs by MTT assay. The class given is functional, cell-based. Particulars: MDA-MB-468, 48 h. The method in brief: (§1)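 Cells grown in DMEM with 2 mM L-glutamine, penicillin/streptomycin and 5% FBS at 37 °C, 5% CO2; seeded 6000/well in 96-well plates, attached 24 h. Compounds added over a concentration range in DMSO (1% final), 48 h. MTT (2.5 mg/mL in PBS) added for 3.5 h, formazan dissolved in DMSO, OD 570 nm. Growth relative to 1% DMSO; IC50 from separate triplicate experiments.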
For orientation: Tetrazolium assays rely on reduction of a dye to a coloured formazan, in cell work by metabolically active cells.

For series [2], the system named is MCF7. Nature of the series: Antiproliferative activity against human MCF7 cells measured after 48 hrs by MTT assay. The class given is functional, cell-based. Particulars: MCF7, 48 h. The method in brief:
as §1

The subject of series [3] is MDA-MB-468. In words: Induction of apoptosis in human MDA-MB-468 cells assessed as mortality at 15 uM measured after 48 hrs by Annexin V-FITC/propidium iodide staining-based flow cytometry. The class given is functional. Particulars: MDA-MB-468, 48 h. The method in brief: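 MDA-MB-468 cells seeded in wells, held 24 h at 37 °C in 5% CO2, then exposed to compound in DMSO (1% DMSO final) for 48 h. Floating and trypsinised adherent cells pooled, PBS-washed, stained with annexin V-FITC plus propidium iodide in binding buffer 15 min on ice in the dark. Flow cytometry, ≥10 000 events per sample; annexin V-positive cells scored apoptotic.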
(In general: Flow cytometry measures light scatter and fluorescence of single cells or particles in a stream.)

The test system of series [4] is MDA-MB-468. Nature of the series: Effect on cell cycle in human MDA-MB-468 cells assessed as accumulation at subG1-phase at 15 uM measured after 48 hrs by propidium iodide staining-based FACS analysis. The series is classed as functional. The method in brief:
(§2)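 MDA-MB-468 seeded 40,000/well in 24-well plates, 24 h at 37 °C, 5% CO2, then treated 48 h with compounds in DMSO (1% final). Cells trypsinized, washed in PBS, fixed in 70% ethanol, rehydrated in PBS, stained with propidium iodide in PBS. Phase distribution (G1, S, G2/M, polyploid, subG1) read by flow cytometry.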

Series [5] deals with T1, Heat shock protein HSP90 (Homo sapiens) (UniProt P07900+P08238). In words: Inhibition of HSP90 in human MCF7 cells assessed as induction of prosurvival heat shock response at 1.5 times IC50 measured after 48 hrs by Western blot analysis. The series is classed as cell-based. In short, it runs like this:
(§3)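 Cells seeded in 6-well plates, 24 h at 37 °C, 5% CO2, then exposed 48 h to compound or 17-AAG in DMSO (1% final) or to vehicle. Lysed 2 h on ice in buffer with protease and phosphatase inhibitors, sonicated, protein measured by BCA. Equal protein run on SDS-PAGE, moved to PVDF, primary antibodies overnight at 4 °C, HRP secondary 1 h, ECL chemiluminescence.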
(A western blot detects proteins with antibodies after separation by electrophoresis.)

The target of series [6] is T1, Heat shock protein HSP90 (Homo sapiens). In words: Inhibition of HSP90 in human MCF7 cells assessed as Raf-1 protein degradation at 1.5 times IC50 measured after 48 hrs by western blot analysis. The series is classed as cell-based. In short, it runs like this:
as §3

The target is the same in series [7]. Nature of the series: Inhibition of HSP90 in human MCF7 cells assessed as ER-alpha protein degradation at 1.5 times IC50 measured after 48 hrs by western blot analysis. The class given is cell-based. In short, it runs like this: as §3
For series [8], the system named is MCF7. In words: Effect on actin level in human MCF7 cells at 1.5 times IC50 measured after 48 hrs by western blot analysis. The class given is cell-based. The following applies: mcf7, 48 h. In short, it runs like this:
as §3

Series [9] has as its target T1, Heat shock protein HSP90 (Homo sapiens). In words: Inhibition of HSP90 in human MDA-MB-468 cells assessed as Raf-1 protein degradation at 1.5 times IC50 measured after 48 hrs by western blot analysis. The class given is cell-based. The method in brief:
as §3

For series [10], the system named is MDA-MB-468. In words: Effect on actin level in human MDA-MB-468 cells at 1.5 times IC50 measured after 48 hrs by western blot analysis. Particulars: mda-mb-468, 48 h. The class given is cell-based. In short, it runs like this: as §3
For series [11], the system named is MCF7. In words: Effect on HSP90 level in human MCF7 cells at 1.5 times IC50 measured after 48 hrs by western blot analysis. The class given is cell-based. The following applies: mcf7, 48 h. In short, it runs like this: as §3
In series [12] the test system is MDA-MB-468. Nature of the series: Effect on HSP90 level in human MDA-MB-468 cells at 1.5 times IC50 measured after 48 hrs by western blot analysis. The class given is cell-based. Particulars: mda-mb-468, 48 h. The method in brief:
as §3

For series [13], the system named is MDA-MB-468. In words: Cell cycle arrest in human MDA-MB-468 cells at 15 uM measured after 48 hrs by propidium iodide staining-based FACS analysis. The series is classed as functional. In short, it runs like this: as §2
Series [14] deals with T1, Heat shock protein HSP90 (Homo sapiens). Nature of the series: Inhibition of HSP90 in human MCF-7 cells assessed as ER-alpha protein degradation at 1.5 times IC50 measured after 48 hrs by western blot analysis.
Series [15] has as its system MDA-MB-468. In words: Effect on cell cycle distribution in human MDA-MB-468 cells assessed as accumulation at G2/M-phase at 2 uM measured after 48 hrs by propidium iodide staining-based flow cytometry. The series is classed as functional. The method in brief:
as §2

The subject of series [16] is MCF7. Nature of the series: Antiproliferative activity against human MCF7 cells measured after 5 days by MTS assay. Particulars: MCF7, 120 h. The series is classed as functional, cell-based.

SMILES strings stand for the structures. Calls of active or inactive are those of the source. The rule behind the calls is not given here.

Take `Cn1c(=O)c(NC(=O)c2cccc(-c3ccccc3)c2)cc2cnc(N3CCN(CCO)CC3)cc21`: the 50% inhibitory concentration (IC50) in the series with MDA-MB-468 [1] was found to be 14700 nM; in the series on MCF7 [2] it was 15200 nM. The mortality at 15 µM with MDA-MB-468 [3] came to 80%. Also, the result in the series on MDA-MB-468 [4] was Active. In addition, the inhibition result in series [5], in series [6], in series [7], in [9] and in series [14] was “Active” each time. For the same compound, the Activity entry in the series on MCF7 [8] is “Non-toxic”; in the series with MDA-MB-468 [10], “Non-toxic”; with MCF7 [11] it was “Toxic”; in the series on MDA-MB-468 [12], “Toxic”. Further, the result with MDA-MB-468 [13] was inactive.

Take `C=CCNC1=C2C[C@@H](C)C[C@H](OC)[C@H](O)[C@@H](C)/C=C(\C)[C@H](OC(N)=O)[C@@H](OC)/C=C\C=C(/C)C(=O)NC(=CC1=O)C2=O` [TANESPIMYCIN]: the IC50 in the series on MDA-MB-468 [1] amounted to 1570 nM; in the series with MCF7 [2], 29 nM; with MCF7 [16], 5 nM. The result with MDA-MB-468 [15] was Active.

A word on the IC50: it is the concentration needed to halve the response being measured. Read a high IC50 as weaker potency in that assay. What is called mortality is the percentage killed.
